Published values gathered from unrelated publications.
Compare with care: the assays were run in different laboratories. pEC50, pIC50: −log10 of the molar value. In brackets after ≈: the same amount, converted by molar mass.

SMILES	tested on	assay	system	setting	measurement	result
CNC(=S)NN=Cc1ccc(F)cc1	Leishmania major	parasite growth, MTT		72 h, promastigote	pIC50	3.46
C=C[C@]1(C)C[C@@H](OC(=O)CS[C@@H]2C[C@H]3CC[C@@H](C2)N3C)[C@]2(C)[C@H](C)CC[C@]3(CCC(=O)[C@H]32)[C@@H](C)[C@@H]1O	Enterococcus faecalis	microbial growth		clinical isolate	MIC50	> 128 µg/mL
CCC(=CCc1c(O)cc2c(c1O)C(=O)C[C@@H](c1ccccc1O)O2)CC	HeLa	cell growth or viability, MTT		3.75 µM, 48 h	inhibition	-0.655%
CN[C@H](CC(C)C)C(=O)N[C@H]1C(=O)N[C@@H](CC(N)=O)C(=O)N[C@H]2C(=O)N[C@H]3C(=O)N[C@H](C(=O)N[C@H](C(=O)O)c4cc(O)cc(O)c4-c4cc3ccc4O)[C@H](O)c3ccc(c(Cl)c3)Oc3cc2cc(c3O[C@@H]2O[C@H](CO)[C@@H](O)[C@H](O)[C@H]2O[C@H]2C[C@](C)(N)[C@H](O)[C@H](C)O2)Oc2ccc(cc2Cl)[C@H]1O	Enterococcus faecalis	microbial growth, agar dilution	ATCC29212		MIC	2 µg/mL (≈ 1.38 µM)
CN1CCN(c2ncc(-c3ccc4nncc(Nc5ncccn5)c4c3)cn2)CC1	Leishmania major	parasite growth		intracellular, amastigote	pEC50	< 4.60
CNC(=S)NN=Cc1ccc(O)c(OC)c1	Leishmania major	parasite growth, MTT		72 h, promastigote	pIC50	4.42
COc1ccc(Nc2cnnc3cc(-c4ccc(N5CCN(C)CC5)cc4)ccc23)nc1	Leishmania major	parasite growth		intracellular, amastigote	pEC50	5.22
CCC(=CCc1c(O)cc2c(c1O)C(=O)CC(c1ccc(O)cc1)O2)CC (stereo in doubt)	HeLa	cell growth or viability, MTT		1.563 µM, 48 h	inhibition	2.57%
